Test [1] concerns L1210. The experiment in a line: In vitro cytotoxicity in L1210 leukemia resistant to cisplatin. The class given is functional, Mus musculus. Conditions: read-out: ID50 (the source's name). The essentials:
(§1)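 L1210 murine leukaemia (sensitive, 40–60-fold DDP-resistant, or 30-fold [Pt(R,R-dach)SO4]-resistant) grown in suspension in McCoy's 5A with 5% horse serum and glutamine. Cells at 5 × 10^4/mL exposed 72 h to 0.01–10 μg/mL (final) compound, from DMF stock diluted in saline (≤0.5% DMF) or water for malonates. Cells Coulter-counted; ID50 from % growth inhibition.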

In test [2] the test system is L1210. The experiment in a line: In vitro cytotoxicity in L1210 leukemia sensitive to cisplatin. The class given is functional, Mus musculus. Conditions: read-out: ID50 (the source's name). The essentials:
as §1

Test [3] relates to Mus musculus. The experiment in a line: Antitumor activity against L1210 leukemia was determined at 5 mg/kg dose given on 1, 5, 9 days after tumor implantation in mice. The class given is functional, organism-based. On the set-up: dose 5 mg/kg. The essentials:
(§2)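 Male BDF1 mice (18–20 g) inoculated ip with 10^6 L1210/0 or P388 ascites leukemia cells on day 0. Test compound given ip on days 1, 5 and 9; dosing stopped after two doses if over half of the animals had died by day 9. Deaths recorded over 60 days. %T/C = mean survival of treated mice that died ÷ mean survival of untreated tumour-bearing controls. Long-term survivors also counted.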

The subject of test [4] is Mus musculus. The experiment in a line: Antitumor activity against P388 leukemia was determined at 5 mg/kg dose given on 1, 5, 9 days after tumor implantation in mice. On the set-up: dose 5 mg/kg. In kind it is functional, organism-based. Put shortly: as §2

For 2 molecules, IC50 and T/C results are on record in ChEMBL document CHEMBL1124873, “Cytotoxicity and antitumor activity of bis(platinum) complexes. A novel class of platinum complexes active in cell lines resistant to both cisplatin and 1,2-diaminocyclohexane complexes” (1990).

Several values for one entry are separate records, joined by “and”; a condition that tells them apart may be missing. Identical values can stand only once.

For `CC(C)(N)CCC(C)(C)N`, the IC50 in the test with L1210 [1] (Mus musculus, L1210) was 9.09 µM; in the test with L1210 [1], 5.53 µM; with L1210 [2], 6.2 µM and 0.98 µM.

With CISPLATIN, the values for the T/C in the test with Mus musculus [3] and with Mus musculus [4] were 210% and 170%, respectively.

Broadly, the T/C is the ratio of treated to control.
